Results taken from ChEMBL document CHEMBL4706595, “1,3-Oxazine-2-one derived dual-targeted molecules against replicating and non-replicating forms of Mycobacterium tuberculosis” (Eur J Med Chem, 2020).
In brackets after ≈: the same amount, converted by molar mass. Activity calls are given as the source filed them. No cut-off for these calls is given here.

Experiments:
[1] = tested on: Mycobacterium tuberculosis; assay: Antimycobacterial activity against replicating Mycobacterium tuberculosis H37Rv assessed as inhibition of bacterial growth incubated for 7 days by MABA assay; format: functional; settings: time 7 day
[2] = tested on: Mycobacterium tuberculosis; assay: Antimycobacterial activity against non-replicating Mycobacterium tuberculosis H37Rv expressing pFCA-LuxAB assessed as bacterial growth inhibition incubated for 10 days under anerobic condition by low oxygen recovery assay; format: functional; settings: 240 h, time 10 day
[3] = tested on: Mycobacterium tuberculosis; assay: Antimycobacterial activity against replicating Mycobacterium tuberculosis H37Ra assessed as inhibition of bacterial growth incubated for 7 days by MABA assay; format: functional; settings: time 7 day
[4] = tested on: Mycolicibacterium smegmatis; assay: Antimycobacterial activity against Mycobacterium smegmatis mc2155 assessed as inhibition of bacterial growth incubated for 48 hrs by broth microdilution method; format: functional; settings: MC2 155
[5] = Cytotoxicity against human PBMC assessed as reduction in cell growth after 72 hrs by MTT assay; format: tissue-based
[6] = tested on: Mycobacterium tuberculosis; assay: Antimycobacterial activity against Mycobacterium tuberculosis H37Rv ATCC 27294 assessed as inhibition of bacterial growth by agar plate dilution method; format: functional
Summary of the method: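 MIC determined by agar plate dilution method; isoniazid and rifampin run as references.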

[7] = tested on: Mycobacterium tuberculosis; assay: Inhibition of mycolic acid biosynthesis in Mycobacterium tuberculosis H37Ra assessed as reduction in alfa-mycolate production at 5XMIC incubated for 7 days by TLC analysis; format: functional; settings: for inhibition (INH): time 7 day
[8] = tested on: Mycobacterium tuberculosis; assay: Inhibition of mycolic acid biosynthesis in Mycobacterium tuberculosis H37Ra assessed as reduction in methoxy-mycolate production at 5XMIC incubated for 7 days by TLC analysis; format: functional; settings: time 7 day
[9] = Inhibition of Mycobacterium tuberculosis H37Ra menG assessed as inhibition of 2-methyl-3-(3,7,11-trimethyldodeca-2,6,10-trienyl)naphthalene-1,4-dione formation using 2-(3,7,11-trimethyldodeca-2,6,10-trienyl)naphthalene-1,4-dione as substrate incubated for 3 hrs in presence of SAM by HPLC analysis
[10] = tested on: Mycobacterium tuberculosis; assay: Inhibition of mycolic acid biosynthesis in Mycobacterium tuberculosis H37Ra assessed as reduction in keto-mycolate production at 5XMIC incubated for 7 days by TLC analysis; format: functional; settings: for inhibition (INH): time 7 day
[11] = Inhibition of Mycobacterium smegmatis mc2155 menG assessed as inhibition of 2-methyl-3-(3,7,11-trimethyldodeca-2,6,10-trienyl)naphthalene-1,4-dione formation using 2-(3,7,11-trimethyldodeca-2,6,10-trienyl)naphthalene-1,4-dione as substrate incubated for 3 hrs in presence of SAM by HPLC analysis; set-up: species or system Mycolicibacterium smegmatis MC2 155

Row | SMILES | MIC [1] [mg/L] | MIC [2] [mg/L] | MIC [3] [mg/L] | MIC [4] [mg/L] | IC50 [5] [mg/L] | MIC [6] [mg/L] | inhibition (INH) [7] [%] | inhibition (INH) [8] [%] | IC50 [9] [mg/L] | inhibition (INH) [10] [%] | IC50 [11] [mg/L] | inhibition ([7]; time 7.0 day) | inhibition ([10]; time 7.0 day)
1 | CCCCCC(=O)Oc1cccc(Nc2nc3ccccc3c(=O)o2)c1 | > 100 | > 100 | > 100 | > 100 | 186 (≈ 529 µM) | – | – | – | – | – | – | – | –
2 | CCCCCCCCCOc1ccc(C(=O)OCCCOc2cccc(Nc3nc4ccccc4c(=O)o3)c2)cc1 | 41.8 (≈ 74.9 µM) | 31 (≈ 55.6 µM) | 37.1 (≈ 66.5 µM) | 50 (≈ 89.5 µM) | 169 (≈ 303 µM) | – | – | – | – | – | – | – | –
3 | CCCCCCCCC(=O)Oc1cccc(Nc2nc3ccccc3c(=O)o2)c1 | > 100 | > 100 | > 100 | > 100 | 171 (≈ 434 µM) | – | – | – | – | – | – | – | –
4 | CCC(=O)Oc1cccc(Nc2nc3ccccc3c(=O)o2)c1 | > 100 | 98.5 (≈ 317 µM) | > 100 | 100 (≈ 322 µM) | 180 (≈ 579 µM) | – | – | – | – | – | – | – | –
5 | CCCCCCC(=O)Oc1cccc(Nc2nc3ccccc3c(=O)o2)c1 | > 100 | > 100 | > 100 | 50 (≈ 136 µM) | 176 (≈ 481 µM) | – | – | – | – | – | – | – | –
6 | CCCCCCCC/C=C/CCCCCCCC(=O)Oc1cccc(Nc2nc3ccccc3c(=O)o2)c1 | 47.4 (≈ 91.3 µM) | 68.9 (≈ 133 µM) | 51.4 (≈ 99.2 µM) | 50 (≈ 96.4 µM) | 179 (≈ 344 µM) | – | – | – | – | – | – | – | –
7 | CO[C@H]1/C=C/O[C@@]2(C)Oc3c(C)c(O)c4c(O)c(c(/C=N/N5CCN(C)CC5)c(O)c4c3C2=O)NC(=O)/C(C)=C\C=C\[C@H](C)[C@H](O)[C@@H](C)[C@@H](O)[C@@H](C)[C@H](OC(C)=O)[C@@H]1C [RIFAMPIN] | 0.01 (≈ 0.0122 µM) | 0.04 (≈ 0.0486 µM) | 0.02 (≈ 0.0243 µM) | 1.5 (≈ 1.82 µM) | 62.9 (≈ 76.5 µM) | 0.01 (≈ 0.0122 µM) | – | – | – | – | – | – | –
8 | CCCC(=O)Oc1cccc(Nc2nc3ccccc3c(=O)o2)c1 | > 100 | > 100 | > 100 | > 100 | 199 (≈ 615 µM) | – | – | – | – | – | – | – | –
9 | CCCCOc1ccc(C(=O)OCCCOc2cccc(Nc3nc4ccccc4c(=O)o3)c2)cc1 | 7.28 (≈ 14.9 µM) | 9.41 (≈ 19.3 µM) | 6.32 (≈ 12.9 µM) | 25 (≈ 51.2 µM) | 117 (≈ 239 µM) | – | 100 | 36 | 20.06 | 31 | 29.71 | – | –
10 | CCCCCCCCOc1ccc(C(=O)OCCCOc2cccc(Nc3nc4ccccc4c(=O)o3)c2)cc1 | 12.4 (≈ 22.8 µM) | 18.9 (≈ 34.8 µM) | 16.2 (≈ 29.8 µM) | 12.5 (≈ 23 µM) | 154 (≈ 283 µM) | – | – | – | – | – | – | – | –
11 | CCCOc1ccc(C(=O)OCCCOc2cccc(Nc3nc4ccccc4c(=O)o3)c2)cc1 | 11.7 (≈ 24.7 µM) | 15.3 (≈ 32.2 µM) | 10 (≈ 21.1 µM) | 12.5 (≈ 26.3 µM) | 145 (≈ 306 µM) | – | – | – | – | – | – | – | –
12 | CCCCCCCC/C=C/CCCCCCCCOc1ccc(C(=O)OCCCOc2cccc(Nc3nc4ccccc4c(=O)o3)c2)cc1 | 18.7 (≈ 27.4 µM) | 35.9 (≈ 52.6 µM) | 19.6 (≈ 28.7 µM) | 12.5 (≈ 18.3 µM) | 150 (≈ 219 µM) | – | – | – | – | – | – | – | –
13 | CCCCC(=O)Oc1cccc(Nc2nc3ccccc3c(=O)o2)c1 | > 100 | > 100 | > 100 | > 100 | 201 (≈ 595 µM) | – | – | – | – | – | – | – | –
14 | CCCCCCCCCCCCCCCC(=O)Oc1cccc(Nc2nc3ccccc3c(=O)o2)c1 | > 100 | > 100 | > 100 | 100 (≈ 203 µM) | 182 (≈ 369 µM) | – | – | – | – | – | – | – | –
15 | O=c1oc(Nc2cccc(O)c2)nc2ccccc12 | 75.2 (≈ 296 µM) | 40.1 (≈ 158 µM) | 66.2 (≈ 260 µM) | 25 (≈ 98.3 µM) | 173 (≈ 682 µM) | – | – | – | – | – | – | – | –
16 | CCCCCOc1ccc(C(=O)OCCCOc2cccc(Nc3nc4ccccc4c(=O)o3)c2)cc1 | 7.01 (≈ 13.9 µM) | 9.02 (≈ 17.9 µM) | 8.16 (≈ 16.2 µM) | 25 (≈ 49.7 µM) | 142 (≈ 282 µM) | – | 100 | 48 | 20.88 | 37 | 27.19 | – | –
17 | CCCCCCCOc1ccc(C(=O)OCCCOc2cccc(Nc3nc4ccccc4c(=O)o3)c2)cc1 | > 100 | > 100 | > 100 | > 100 | 181 (≈ 341 µM) | – | – | – | – | – | – | – | –
18 | NNC(=O)c1ccncc1 [ISONIAZID] | 0.43 (≈ 3.14 µM) | > 128 | 0.3 (≈ 2.19 µM) | 6.1 (≈ 44.5 µM) | 71.7 (≈ 523 µM) | 0.4 (≈ 2.92 µM) | – | – | – | – | – | – | –
19 | CCOc1ccc(C(=O)OCCCOc2cccc(Nc3nc4ccccc4c(=O)o3)c2)cc1 | > 100 | > 100 | > 100 | > 100 | 102 (≈ 223 µM) | – | – | – | – | – | – | – | –
20 | CCCCCCCCCCCCCCCCCCOc1ccc(C(=O)OCCCOc2cccc(Nc3nc4ccccc4c(=O)o3)c2)cc1 | 56.1 (≈ 81.9 µM) | 38.2 (≈ 55.7 µM) | 60.4 (≈ 88.2 µM) | 12.5 (≈ 18.3 µM) | 158 (≈ 231 µM) | – | – | – | – | – | – | – | –
21 | COc1ccc(C(=O)OCCCOc2cccc(Nc3nc4ccccc4c(=O)o3)c2)cc1 | 9.71 (≈ 21.7 µM) | 40 (≈ 89.6 µM) | 8.16 (≈ 18.3 µM) | > 100 | 162 (≈ 364 µM) | – | – | – | – | – | – | – | –
22 | CCCCCCCCCC(=O)Oc1cccc(Nc2nc3ccccc3c(=O)o2)c1 | 33 (≈ 80.7 µM) | 53.3 (≈ 130 µM) | 29.6 (≈ 72.4 µM) | 25 (≈ 61.2 µM) | 195 (≈ 476 µM) | – | – | – | – | – | – | – | –
23 | CCCCCCCC(=O)Oc1cccc(Nc2nc3ccccc3c(=O)o2)c1 | > 100 | > 100 | > 100 | > 100 | 190 (≈ 499 µM) | – | – | – | – | – | – | – | –
24 | CC(C)=CCOc1ccc(C(=O)OCCCOc2cccc(Nc3nc4ccccc4c(=O)o3)c2)cc1 | > 100 | > 100 | > 100 | 12.5 (≈ 25 µM) | 190 (≈ 380 µM) | – | – | – | – | – | – | – | –
25 | CCCCCCCCCCOc1ccc(C(=O)OCCCOc2cccc(Nc3nc4ccccc4c(=O)o3)c2)cc1 | 32.1 (≈ 56.1 µM) | 45.1 (≈ 78.7 µM) | 38 (≈ 66.4 µM) | 100 (≈ 175 µM) | 173 (≈ 303 µM) | – | – | – | – | – | – | – | –
26 | CC(=O)Oc1cccc(Nc2nc3ccccc3c(=O)o2)c1 | > 100 | 80.3 (≈ 271 µM) | > 100 | 100 (≈ 338 µM) | 131 (≈ 444 µM) | – | – | – | – | – | – | – | –
27 | CC(C)=CCOc1cccc(NC(=O)Nc2ccccc2C)c1 | 5.2 (≈ 16.8 µM) | – | – | – | – | – | – | – | – | – | – | – | –
28 | CCCCCCOc1ccc(C(=O)OCCCOc2cccc(Nc3nc4ccccc4c(=O)o3)c2)cc1 | 6.12 (≈ 11.8 µM) | 5.32 (≈ 10.3 µM) | 5.83 (≈ 11.3 µM) | 6.3 (≈ 12.2 µM) | 123 (≈ 238 µM) | – | – | 61 | 13.53 | – | 16.33 | Active | Active
